In brackets after ≈: the same amount, converted by molar mass.
Columns and labels:
[1] = system: Mus musculus; assay: Effect on in Vivo Growth of s.c. B-16 Melanomas in mice measured ad difference of average times for tumors to reach a volume of 500 mm**3 between treatment and control groups at dose of 35 mg/kg; type: functional
[2] = system: Mus musculus; assay: Maximum tolerated dose (MTD) in mice bearing s.c. B-16 Melanomas; type: functional
[3] = system: Mus musculus; assay: Effect on in Vivo Growth of s.c. B-16 Melanomas in mice measured ad difference of average times for tumors to reach a volume of 500 mm**3 between treatment and control groups at dose of 48 mg/kg; type: functional
[4] = system: Mus musculus; assay: Effect on in Vivo Growth of s.c. B-16 Melanomas in mice measured ad difference of average times for tumors to reach a volume of 500 mm**3 between treatment and control groups at dose of 60 mg/kg; type: functional
[5] = system: Mus musculus; assay: Effect on in Vivo Growth of s.c. B-16 Melanomas in mice measured ad difference of average times for tumors to reach a volume of 500 mm**3 between treatment and control groups at dose of 75 mg/kg; type: functional
[6] = system: Mus musculus; assay: Effect on in Vivo Growth of s.c. B-16 Melanomas in mice measured ad difference of average times for tumors to reach a volume of 500 mm**3 between treatment and control groups at dose of 41 mg/kg; type: functional
[7] = species: Mus musculus; assay: Maximum tolerated dose (MTD) in mice; type: functional
[8] = system: Mus musculus; assay: Effect on in Vivo Growth of s.c. HT-29 […] in mice measured ad difference of average times for tumors to reach a volume of 500 mm**3 between treatment and control groups at dose of 24 mg/kg; type: functional
Method in brief: (§1)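 Athymic nude mice bearing human HT-29 colon or NCI-H460 lung carcinoma cells were given a single bolus ip injection, dosed as mg CPT equivalent/kg. Endpoint was TGD in days, the difference in mean time to reach 500 mm³ tumor volume between treated and control groups. Student's t-test vs vehicle.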

[9] = Aqueous solubility was measured; type: physicochemical
Method in brief: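 Conjugate dissolved in aqueous Na₂HPO₄ (0.1 M, pH 7.4) at 37 °C; solubility expressed as mg of conjugate per mL.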

[10] = system: Mus musculus; assay: Effect on in Vivo Growth of s.c. HT-29 […] in mice measured ad difference of average times for tumors to reach a volume of 500 mm**3 between treatment and control groups at dose of 28 mg/kg; type: functional; method in brief: as §1
[11] = system: Mus musculus; assay: Effect on in Vivo Growth of s.c. HT-29 […] in mice measured ad difference of average times for tumors to reach a volume of 500 mm**3 between treatment and control groups at dose of 20 mg/kg; type: functional
Method in brief: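 Athymic nude mice bearing human HT-29 colon carcinoma cells got a single bolus ip injection of conjugate, dosed in mg CPT equivalent/kg. Tumor growth delay (days) is the difference in average time for tumors to reach 500 mm³ between treated and control groups. Significance was tested by Student's t-test against vehicle.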

Question: Which TGD [1] does the source give for `CC[C@@]1(OC(=O)CCCOC(=O)CC[C@H](N)C(=O)O)C(=O)OCc2c1cc1n(c2=O)Cc2cc3ccccc3nc2-1` here?
Answer: 3 days

Question: And the MTD [2]?
Answer: ~35 (mg of CPT) kg-1

Question: With `CC[C@@]1(OC(=O)CNC(=O)CC[C@H](N)C(=O)O)C(=O)OCc2c1cc1n(c2=O)Cc2cc3ccccc3nc2-1` as the compound, how does the TGD [1] read?
Answer: 2 days

Question: And the MTD [2]?
Answer: ~40 (mg of CPT) kg-1

Question: For `CC[C@@]1(OC(=O)CC[C@H](N)C(=O)O)C(=O)OCc2c1cc1n(c2=O)Cc2cc3ccccc3nc2-1`, which MTD [2] is on record?
Answer: >=48 (mg of CPT) kg-1

Question: And the TGD [3]?
Answer: 4 days

Question: With `CC[C@@]1(OC(=O)CCCNC(=O)CC[C@H](N)C(=O)O)C(=O)OCc2c1cc1n(c2=O)Cc2cc3ccccc3nc2-1` as the compound, how does the MTD [2] read?
Answer: >=60 (mg of CPT) kg-1

Question: And the TGD [4]?
Answer: 1 days

Question: For `CC[C@@]1(OC(=O)COC(=O)CC[C@H](N)C(=O)O)C(=O)OCc2c1cc1n(c2=O)Cc2cc3ccccc3nc2-1`, which MTD [2] is on record?
Answer: >=75 (mg of CPT) kg-1

Question: What about the TGD [5] of the same compound?
Answer: 4 days

Question: With `CC[C@@]1(OC(=O)CCC(NC(=O)CC[C@H](N)C(=O)O)C(=O)O)C(=O)OCc2c1cc1n(c2=O)Cc2cc3ccccc3nc2-1` (stereo not given in full) as the compound, how does the TGD [6] read?
Answer: 1 days

Question: What about the MTD [2] of the same compound?
Answer: >=41 (mg of CPT) kg-1

Question: Which results are given for `CC[C@@]1(OC(=O)CNC(=O)CNC(=O)CNC(=O)CC[C@H](N)C(=O)O)C(=O)OCc2c1cc1n(c2=O)Cc2cc3ccccc3nc2-1`?
Answer: MTD [7]: <34 (mg of CPT) kg-1; TGD [8]: 7 days; solubility [9]: 33 mg/mL (≈ 50.9 mM)

Question: Which MTD [7] does the source give for `CC[C@@]1(OC(=O)CNC(=O)CNC(=O)CC[C@H](N)C(=O)O)C(=O)OCc2c1cc1n(c2=O)Cc2cc3ccccc3nc2-1` here?
Answer: >=28 (mg of CPT) kg-1

Question: What about the TGD [10] of the same compound?
Answer: 4 days

Question: And the solubility [9]?
Answer: 34 mg/mL (≈ 57.5 mM)

Question: With `CC[C@@]1(O)C(=O)OCc2c1cc1n(c2=O)Cc2cc3ccccc3nc2-1` [CAMPTOTHECIN] as the compound, how does the MTD [7] read?
Answer: ~20 (mg of CPT) kg-1

Question: And the TGD [11]?
Answer: 17 days

Source: ChEMBL document CHEMBL1145017, “Synthesis and in vivo antitumor activity of poly(l-glutamic acid) conjugates of 20S-camptothecin” (J Med Chem, 2003)
